The values that follow come from ChEMBL document CHEMBL2046405, “BACE1 Inhibitor Peptides: Can an Infinitely Small k cat Value Turn the Substrate of an Enzyme into Its Inhibitor?” (ACS Med Chem Lett, 2012).

For orientation: inhibition means the drop in the measured response relative to a control, in per cent. The IC50 is the point on the concentration scale where inhibition reaches its midpoint.

Test [1] deals with T1, Beta-secretase 1 (Homo sapiens, UniProt P56817). The test is described as follows: Inhibition of human recombinant BACE1 using 7-methoxycoumarin-4-yl)acetyl-Ser-Glu-Val-Asn-Leu*Asp-Ala- Glu-Phe-Arg-Lys(2,4-dinitrophenyl)-Arg-Arg-NH2 as substrate at 2 uM by FRET assay. A digest of the protocol: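 Recombinant human BACE1 incubated with FRET substrate and 2.0 μM compound in incubation buffer for 1 h. The N-terminal substrate cleavage fragment was measured by RP-HPLC with fluorescence detection.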

Test [2] has as its target T1, Beta-secretase 1. The test is described as follows: Inhibition of human recombinant BACE1 using 7-methoxycoumarin-4-yl)acetyl-Ser-Glu-Val-Asn-Leu*Asp-Ala- Glu-Phe-Arg-Lys(2,4-dinitrophenyl)-Arg-Arg-NH2 as substrate at 0.2 uM by FRET assay. A digest of the protocol:
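Recombinant human BACE1 incubated with FRET substrate and 0.2 μM compound in incubation buffer for 1 h. The N-terminal cleavage fragment of the substrate was quantified by RP-HPLC with fluorescence detection.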

The target of test [3] is T1, Beta-secretase 1. The test is described as follows: Inhibition of human recombinant BACE1 using 7-methoxycoumarin-4-yl)acetyl-Ser-Glu-Val-Asn-Leu*Asp-Ala- Glu-Phe-Arg-Lys(2,4-dinitrophenyl)-Arg-Arg-NH2 as substrate by FRET assay. The procedure, abridged: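 Recombinant human BACE1 and FRET substrate incubated 1 h in incubation buffer with compound at 2.0 or 0.2 μM. The N-terminal cleavage fragment was analysed by reverse-phase HPLC with fluorescence detection.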

In test [4] the target is T1, Beta-secretase 1. The test is described as follows: Activity of human recombinant BACE1 after 1 hr. A digest of the protocol: (§1)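 Peptides incubated with recombinant human BACE1 for 1 or 24 h in buffer, at the same BACE1 and peptide concentrations as the inhibition assay. The buffer was analysed by HPLC for the product of cleavage at the P1–P1′ amide bond.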
The target in test [5] is T1, Beta-secretase 1. The test is described as follows: Activity of human recombinant BACE1 after 24 hrs. A digest of the protocol: as §1

Activity calls are given as the source filed them. The calls are words filed in the database; no cut-off is given here. Where a SMILES comes first, the peptide text is derived from it. [ ]: non-standard residue; d: D form. The star is where a group is joined. Orotyl(5-F) = O=C(c1[nH]c(=O)[nH]c(=O)c1F)*; Dap = NC[C@H](N)C(=O)O Where only a bound is given, the exact number is not on record here.

T1 sequence (P56817 whole entry, the tested form may be a part): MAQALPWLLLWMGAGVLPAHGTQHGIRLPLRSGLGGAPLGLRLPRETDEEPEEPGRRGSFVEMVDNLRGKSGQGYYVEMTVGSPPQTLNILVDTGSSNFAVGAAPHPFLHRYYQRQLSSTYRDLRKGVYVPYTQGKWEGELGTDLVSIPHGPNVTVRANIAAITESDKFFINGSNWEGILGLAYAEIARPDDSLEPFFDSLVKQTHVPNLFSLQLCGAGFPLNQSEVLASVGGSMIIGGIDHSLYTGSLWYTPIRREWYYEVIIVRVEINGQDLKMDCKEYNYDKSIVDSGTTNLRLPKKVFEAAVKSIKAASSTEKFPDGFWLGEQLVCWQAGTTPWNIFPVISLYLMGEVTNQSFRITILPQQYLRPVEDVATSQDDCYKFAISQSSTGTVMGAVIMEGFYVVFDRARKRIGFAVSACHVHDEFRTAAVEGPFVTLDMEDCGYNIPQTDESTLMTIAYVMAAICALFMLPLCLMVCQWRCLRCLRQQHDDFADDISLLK

Take `CC(C)C[C@H](NC(=O)[C@@H](NC(=O)[C@@H](N)CNC(=O)c1[nH]c(=O)[nH]c(=O)c1F)C(C)C)C(=O)N[C@@H](Cc1ccccc1)C(=O)N[C@H](CO)C(=O)O`: the results for the inhibition at Beta-secretase 1 [1] and on Beta-secretase 1 [2] were 94% and 57%, respectively. Moreover, on Beta-secretase 1 [3], the concentration for half-maximal inhibition (IC50) worked out at 138 nM. The result on Beta-secretase 1 [4] and at Beta-secretase 1 [5] was inactive.
Turning to `CC(C)C[C@H](NC(=O)[C@@H](NC(=O)[C@@H](N)CCC(=O)O)C(C)C)C(=O)N[C@@H](Cc1ccccc1)C(=O)N[C@@H](CO)C(=O)N[C@@H](C)C(=O)N[C@@H](CCC(=O)O)C(=O)N[C@@H](Cc1ccccc1)C(=O)O`, the inhibition on Beta-secretase 1 [1] stood at 6%.
Turning to `CC(C)C[C@H](NC(=O)[C@@H](NC(=O)[C@@H](N)CNC(=O)c1[nH]c(=O)[nH]c(=O)c1F)C(C)C)C(=O)N[C@@H](Cc1ccccc1)C(=O)N[C@H](C)C(=O)O`, the inhibition on Beta-secretase 1 [1] came out at 93%; at Beta-secretase 1 [2], 53%. In addition, the IC50 on Beta-secretase 1 [3] was 169 nM.
For `CC(C)[C@H](NC(=O)[C@@H](N)CNC(=O)c1[nH]c(=O)[nH]c(=O)c1F)C(=O)N[C@@H](CC1CCCCC1)C(=O)N[C@@H](Cc1ccccc1)C(=O)N[C@H](CC(N)=O)C(=O)O` the same measures were 92%, 58% and 141 nM.
As for `CC(C)C[C@H](NC(=O)[C@@H](NC(=O)[C@@H](N)CCC(=O)O)C(C)C)C(=O)N[C@@H](Cc1ccccc1)C(=O)N[C@H](CN)C(=O)N[C@@H](C)C(=O)N[C@@H](CCC(=O)O)C(=O)N[C@@H](Cc1ccccc1)C(=O)O`, the inhibition on Beta-secretase 1 [1] stood at 15%.
Still for that read-out and setting: the value for `CC(C)[C@H](NC(=O)[C@@H](N)CNC(=O)c1[nH]c(=O)[nH]c(=O)c1F)C(=O)N[C@@H](CC(N)=O)C(=O)N[C@@H](Cc1ccccc1)C(=O)O` (H-[Dap](Orotyl(5-F))VNF-OH) was below 5%; that for `CC(C)[C@H](NC(=O)[C@@H](N)CNC(=O)c1[nH]c(=O)[nH]c(=O)c1F)C(=O)N[C@@H](CC(N)=O)C(=O)N[C@@H](Cc1ccccc1)C(=O)N[C@@H](CC(N)=O)C(=O)O` (H-[Dap](Orotyl(5-F))VNFN-OH) was below 5%.
With `CC(C)C[C@H](NC(=O)[C@@H](NC(=O)[C@@H](N)CNC(=O)c1[nH]c(=O)[nH]c(=O)c1F)C(C)C)C(=O)N[C@@H](Cc1ccccc1)[C@@H](O)C(=O)Nc1cccc(C(=O)O)c1`, the IC50 at Beta-secretase 1 [3] was 26 nM.
On to `CC(C)C[C@H](NC(=O)[C@@H](NC(=O)[C@@H](N)CCC(=O)O)C(C)C)C(=O)N[C@@H](Cc1ccccc1)C(=O)N[C@H](CO)C(=O)O`, for which the inhibition at Beta-secretase 1 [1] came out at 23%.
As for `CC(C)C[C@H](NC(=O)[C@@H](NC(=O)[C@@H](N)CCC(=O)O)C(C)C)C(=O)N[C@@H](Cc1ccccc1)C(=O)N[C@H](CC(N)=O)C(=O)O`, the inhibition on Beta-secretase 1 [1] worked out at 29%.
As to `CC(C)[C@H](NC(=O)[C@@H](N)CNC(=O)c1[nH]c(=O)[nH]c(=O)c1F)C(=O)N[C@@H](CC1CCCCC1)C(=O)N[C@@H](Cc1ccccc1)C(=O)N[C@H](CO)C(=O)O`, the inhibition at Beta-secretase 1 [1] stood at 92%; at Beta-secretase 1 [2] it was 54%. For the same compound, the IC50 on Beta-secretase 1 [3] came to 163 nM.
In the case of `CC(C)C[C@H](NC(=O)[C@@H](NC(=O)[C@@H](N)CNC(=O)c1[nH]c(=O)[nH]c(=O)c1F)C(C)C)C(=O)N[C@@H](Cc1ccccc1)C(=O)N[C@@H](CO)C(=O)O`, the inhibition is 85% on Beta-secretase 1 [1] and 48% at Beta-secretase 1 [2]. Further, the concentration for half-maximal inhibition (IC50) at Beta-secretase 1 [3] was 263 nM. Also, the outcome at Beta-secretase 1 [4] and on Beta-secretase 1 [5] was inactive.
Consider `CC(C)C[C@H](NC(=O)[C@@H](NC(=O)[C@@H](N)CCC(=O)O)C(C)C)C(=O)N[C@@H](Cc1ccccc1)C(=O)N[C@@H](CS)C(=O)N[C@@H](C)C(=O)N[C@@H](CCC(=O)O)C(=O)N[C@@H](Cc1ccccc1)C(=O)O`, for which the inhibition on Beta-secretase 1 [1] is below 5%.
On the same count and under the same terms, under `CC(C)C[C@H](NC(=O)[C@@H](NC(=O)[C@@H](N)CCC(=O)O)C(C)C)C(=O)N[C@@H](Cc1ccccc1)C(=O)N[C@@H](CN)C(=O)N[C@@H](C)C(=O)N[C@@H](CCC(=O)O)C(=O)N[C@@H](Cc1ccccc1)C(=O)O` stands 7%.
Turning to `CC(C)C[C@H](NC(=O)[C@@H](NC(=O)[C@@H](N)CNC(=O)c1[nH]c(=O)[nH]c(=O)c1F)C(C)C)C(=O)N[C@@H](Cc1ccccc1)C(=O)N[C@H](CC(N)=O)C(=O)O`, the inhibition on Beta-secretase 1 [1] amounted to 95%; on Beta-secretase 1 [2], 65%. Besides, at Beta-secretase 1 [3], the IC50 was 86 nM. Besides, the outcome at Beta-secretase 1 [4] and on Beta-secretase 1 [5] was inactive.
`CC(C)C[C@H](NC(=O)[C@@H](NC(=O)[C@@H](N)CNC(=O)c1[nH]c(=O)[nH]c(=O)c1F)C(C)C)C(=O)N[C@@H](Cc1ccccc1)C(=O)N[C@@H](CC(N)=O)C(=O)O`: the inhibition on Beta-secretase 1 [1] stood at 89%; at Beta-secretase 1 [2], 56%. Further, the IC50 on Beta-secretase 1 [3] was determined as 173 nM. For the same compound, the outcome at Beta-secretase 1 [4] and on Beta-secretase 1 [5] was inactive.
Regarding `CC(C)C[C@H](NC(=O)[C@@H](NC(=O)[C@@H](N)CNC(=O)c1[nH]c(=O)[nH]c(=O)c1F)C(C)C)C(=O)N[C@@H](Cc1ccccc1)C(=O)O` (H-[Dap](Orotyl(5-F))VLF-OH), the inhibition at Beta-secretase 1 [1] is 90%; on Beta-secretase 1 [2] it was 54%. For the same compound, the IC50 on Beta-secretase 1 [3] was determined as 184 nM. Moreover, the outcome at Beta-secretase 1 [4] and at Beta-secretase 1 [5] was Active.
In the case of `CC(C)C[C@H](NC(=O)[C@@H](NC(=O)[C@@H](N)CCC(=O)O)C(C)C)C(=O)N[C@@H](Cc1ccccc1)C(=O)N[C@H](CS)C(=O)N[C@@H](C)C(=O)N[C@@H](CCC(=O)O)C(=O)N[C@@H](Cc1ccccc1)C(=O)O`, the inhibition at Beta-secretase 1 [1] was 28%.
Regarding `CC(C)C[C@H](NC(=O)[C@@H](NC(=O)[C@@H](N)CNC(=O)c1[nH]c(=O)[nH]c(=O)c1F)C(C)C)C(=O)N[C@@H](Cc1ccccc1)C(=O)N[C@@H](C(=O)O)C(C)C`, the inhibition at Beta-secretase 1 [1] turned out to be 94%; on Beta-secretase 1 [2], 69%. Besides, on Beta-secretase 1 [3], the IC50 was 82 nM.
For `CC(C)[C@H](NC(=O)[C@@H](N)CCC(=O)O)C(=O)N[C@@H](CC(N)=O)C(=O)N[C@@H](Cc1ccccc1)C(=O)O` (H-EVNF-OH), the inhibition on Beta-secretase 1 [1] is below 5%.
Still for that read-out and setting: the value for `CC(C)C[C@H](NC(=O)[C@@H](NC(=O)[C@@H](N)CCC(=O)O)C(C)C)C(=O)N[C@@H](Cc1ccccc1)C(=O)N[C@H](CO)C(=O)N[C@@H](C)C(=O)N[C@@H](CCC(=O)O)C(=O)N[C@@H](Cc1ccccc1)C(=O)O` was 28%; that for `CC(C)C[C@H](NC(=O)[C@@H](NC(=O)[C@@H](N)CCC(=O)O)C(C)C)C(=O)N[C@@H](Cc1ccccc1)C(=O)O` (H-EVLF-OH) was 8%; that for `CC(C)[C@H](NC(=O)[C@@H](N)CCC(=O)O)C(=O)N[C@@H](CCCCN)C(=O)N[C@@H](Cc1ccccc1)C(=O)O` (H-EVKF-OH) was 10%.
